From ChEMBL document CHEMBL1123305, “Synthesis and gastric antisecretory properties of alpha chain diene derivatives of misoprostol” (1986)

Experiments:
Canis familiaris [1] = experiment: Intravenous gastric antisecretory activity against histamine-stimulated Heidenhain Pouch (HP) dogs at 1 ug/kg; assay type: functional; settings: Canis lupus familiaris, Stomach
Outline: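 Conscious, 18-h-fasted Heidenhain pouch dogs in Pavlov stands, iv 0.15 M NaCl infusion, used at most weekly. Histamine 1.0 mg/h was infused after a 15–30-min basal period. At steady state (about 1 h), a single iv bolus was given in ethanol stock diluted with isoosmotic pH 7.4 phosphate buffer (≤20% ethanol). Acid was titrated to pH 7.0 over 15-min collections; percent inhibition was taken from maximum inhibition of total acid output.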

Canis familiaris [2] = species on record: Canis familiaris; experiment: Relative gastric antisecretory effect in histamine-stimulated gastric fistula (GF) dogs; settings: Canis lupus familiaris, Stomach
[3] = Ratio of ED50 value of diarrheal effect to that of ED50 value of antisecretory effect; assay type: functional
Outline: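 Ratio of rat oral diarrheal ED50 at 8 h to intragastric antisecretory ED50 in histamine-stimulated gastric fistula dogs (4-h total acid output).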

Canis familiaris [4] = species on record: Canis familiaris; experiment: Oral gastric antisecretory effect in histamine-stimulated Heidenhain Pouch (HP) dogs; assay type: functional; settings: Canis lupus familiaris, Stomach, in the assay text read “gastric fistula (GF)” for “Heidenhain Pouch (HP)”
Outline: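 Conscious gastric fistula dogs, 4–12 per dose, three doses. After a 30-min basal period, drug was given intragastrically via dosing plug and the cannula closed for 30 min. Histamine was then infused at 15 μg/kg per h, with 30-min collections for 4 h. Acid was titrated to pH 7.0. ED50 is the dose giving 50% inhibition of 4-h total acid output. Relative potency and 95% limits came from bioassay analysis.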

Rattus norvegicus = species on record: Rattus norvegicus; experiment: Effect determining the diarrheagenic activity in rats; assay type: functional
Outline: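 Adult male Charles River rats (210–230 g), housed singly and fasted 24 h, n = 6–12. Logarithmically graded oral doses were given. Diarrhea was scored all-or-none hourly to 8 h. ED50 and approximate asymptotic 95% confidence limits came from a maximum-likelihood logistic dose–response fit.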

| Structure (SMILES) | inhibition in vivo at 0.001 mg/kg (Canis familiaris [1]) [%] | Relative potency (Canis familiaris [2]) | Ratio [3] | ED50 (Canis familiaris [4]) [µg/kg] | ED50 (Rattus norvegicus) [µg/kg] |
| --- | --- | --- | --- | --- | --- |
| CCCCC(C)(O)C/C=C/[C@H]1[C@H](O)CC(=O)[C@@H]1CC/C=C\C=C\C(=O)OC (stereo not given in full) | 41 | – | – | – | – |
| CCCCC(C)(O)C/C=C/[C@H]1[C@H](O)CC(=O)[C@@H]1CCCCCCC(=O)OC (stereo not given in full) [MISOPROSTOL] | 79 | 0.08 | 1310 | 0.28 | – |
| CCCCC(C)(O)C/C=C/[C@H]1[C@H](O)CC(=O)[C@@H]1C/C=C\C=C\CC(=O)OC (stereo not given in full) | 83 | 0.31 | 7120 | 0.08 | 570 |
| CCCCC(C)(O)C/C=C/[C@H]1[C@H](O)CC(=O)[C@@H]1C/C=C/C/C=C/C(=O)OC (stereo not given in full) | 68 | – | – | – | – |
| CCCCC(C)(O)C/C=C/[C@H]1[C@H](O)CC(=O)[C@@H]1C/C=C\C/C=C/C(=O)OC (stereo not given in full) | 0 | – | – | – | – |
| CCCCC(C)(O)C/C=C/[C@H]1[C@H](O)CC(=O)[C@@H]1C/C=C/C=C/CC(=O)OC (stereo not given in full) | 21 | – | – | – | – |
| CCCCC(C)(O)C/C=C/[C@H]1[C@H](O)CC(=O)[C@@H]1CC/C=C\CCC(=O)OC (stereo not given in full) [ENISOPROST] | 92 | 1 | 1240 | 0.05 | 62 |
| CCCCC(C)(O)C/C=C/[C@H]1[C@H](O)CC(=O)[C@@H]1CC/C=C/C=C/C(=O)OC (stereo not given in full) | 53 | – | – | – | – |
| CCCCC(C)(O)C/C=C/[C@H]1[C@H](O)CC(=O)[C@@H]1C/C=C/C=C\CC(=O)OC (stereo not given in full) | 96 | – | – | – | – |
